pIC50, pKi: −log10 of the molar value.
What was measured:
[1] = target: T1, Delta-type opioid receptor (Rattus norvegicus, UniProt P33533); assay: Ability to displace [3H]DADLE radioligand from Opioid receptor delta 1
How it was run: (§1)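 Rat brain membranes prepared daily, homogenized in ice-cold 10 mM Tris-HCl pH 7.0, centrifuged twice at 30000g. [3H]DADLE 2.0 nM, 2 h at 25 °C in 50 mM Tris-HCl pH 7.4 with 100 mM choline chloride, 3 mM MnCl2, 100 nM DAMGO to block mu sites, protease inhibitors. Nonspecific binding: 20 μM levallorphan. 10 drug concentrations, run twice. Ki from IC50 by Cheng-Prusoff.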

[2] = target: T2, Kappa-type opioid receptor (Cavia porcellus, UniProt P41144); assay: Ability to displace [3H]U-69593 radioligand from Opioid receptor kappa 1
How it was run: (§2)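 Guinea pig brain membranes prepared daily, homogenized in ice-cold 10 mM Tris-HCl pH 7.0, centrifuged twice at 30000g. [3H]U69,593 2.0 nM, 2 h at 25 °C in 50 mM Tris-HCl pH 7.4 with 1 μg/mL captopril and protease inhibitors. Nonspecific binding: 1 μM U69,593. 10 drug concentrations, run twice. Ki from IC50 by Cheng-Prusoff.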

Mu-type opioid receptor [3] = target: T3, Mu-type opioid receptor (Rattus norvegicus, UniProt P33535); assay: Ability to displace [3H]DAMGO radioligand from Opioid receptor mu 1
How it was run: (§3)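 Rat brain membranes prepared daily, homogenized in ice-cold 10 mM Tris-HCl pH 7.0, centrifuged twice at 30000g. [3H]DAMGO 2.0 nM, 2 h at 25 °C in 50 mM Tris-HCl pH 7.4 with protease inhibitors. Nonspecific binding: 20 μM levallorphan. 10 drug concentrations, run twice. IC50 converted to Ki by Cheng-Prusoff.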

[4] = target: Opioid receptors; delta & kappa (Homo sapiens) (UniProt P41145+P41143); assay: Selectivity Ratio of Ki of Kappa receptor/ Ki of Delta receptor; assay type: protein assay
[5] = target: Opioid receptors; mu & delta (Homo sapiens) (UniProt P41143+P35372); assay: Selectivity Ratio of Ki of Mu receptor/ Ki of Delta receptor; assay type: protein assay
Cavia porcellus [6] = species on record: Cavia porcellus; assay: (§4) Agonistic activity in Guinea Pig Ileum; assay type: functional
How it was run: (§5)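 Electrically stimulated (0.1 Hz, 0.4-ms pulses, 2-ms for MVD) guinea pig ileum myenteric plexus strips (male Hartley) or vas deferens (male ICR mice) in 37 °C oxygenated Krebs (Mg-free for MVD). […] Tissues checked against an initial DPDPE or PL-017 curve. Mean of 2-4 tissues.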

Mus musculus [7] = species on record: Mus musculus; assay: (§6) Agonistic activity in Mouse Vas Deferens; assay type: functional; how it was run: as §5
[8] = target: T2, Kappa-type opioid receptor; assay: Ability to inhibit GTP-gamma-S binding to Opioid receptor kappa 1 of guinea pig caudate.
How it was run: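 Guinea pig caudate membranes (10 μg) incubated 4 h with 0.05-0.1 nM [35S]GTP-γ-S in Tris buffer pH 7.7 with NaCl, MgCl2, EDTA, DTT, 100 µM GDP, 0.1% BSA. κ agonist U69,593 (500 nM or 10 μM) antagonised by ≥10 antagonist concentrations.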

Mu-type opioid receptor [9] = target: Mu-type opioid receptor (Cavia porcellus, UniProt P97266); assay: Ability to inhibit GTP-gamma-S binding to Opioid receptor mu 1 of guinea pig caudate.
How it was run: (§7)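 Antagonism of agonist-stimulated [35S]GTP-γ-S (0.05-0.1 nM) binding in guinea pig caudate membranes (10 μg). Buffer: 59 mM Tris pH 7.7, 100 mM NaCl, 1 mM EDTA, 1 mM DTT, 100 μM GDP, 0.1% BSA. Agonist 500 nM or 10 μM (DAMGO for mu, U69,593 for kappa), ≥10 antagonist concentrations, 4 h. Filtration and scintillation counting. Nonspecific binding: 10 μM GTP-γ-S. Triplicate, ≥3 experiments. Ki by curve fitting.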

Cavia porcellus [10] = species on record: Cavia porcellus; assay: as §4; assay type: functional, organism-based; how it was run: as §5
Mus musculus [11] = species on record: Mus musculus; assay: as §6; assay type: functional, organism-based; how it was run: as §5
[12] = target: T2, Kappa-type opioid receptor; assay: Ability to inhibit GTP-gamma-S binding to Opioid receptor kappa 1 of guinea pig caudate; how it was run: as §7
[13] = target: T2, Kappa-type opioid receptor; assay: Binding affinity towards Opioid receptor kappa 1 by the displacement of [3H]U-69593 radioligand in guinea pig brain membranes; assay type: cell membranes, Membrane; how it was run: as §2
Mu-type opioid receptor [14] = target: T3, Mu-type opioid receptor; assay: Binding affinity towards Opioid receptor mu 1 by the displacement of [3H]DAMGO radioligand in rat brain membranes; assay type: cell membranes; how it was run: as §3
[15] = target: T1, Delta-type opioid receptor; assay: Binding affinity towards Opioid receptor delta 1 by the displacement of [3H]DADLE radioligand in rat brain membranes; assay type: cell membranes; how it was run: as §1

Sequence of Opioid receptors; mu & delta (Homo sapiens) (P35372 whole entry, looked up): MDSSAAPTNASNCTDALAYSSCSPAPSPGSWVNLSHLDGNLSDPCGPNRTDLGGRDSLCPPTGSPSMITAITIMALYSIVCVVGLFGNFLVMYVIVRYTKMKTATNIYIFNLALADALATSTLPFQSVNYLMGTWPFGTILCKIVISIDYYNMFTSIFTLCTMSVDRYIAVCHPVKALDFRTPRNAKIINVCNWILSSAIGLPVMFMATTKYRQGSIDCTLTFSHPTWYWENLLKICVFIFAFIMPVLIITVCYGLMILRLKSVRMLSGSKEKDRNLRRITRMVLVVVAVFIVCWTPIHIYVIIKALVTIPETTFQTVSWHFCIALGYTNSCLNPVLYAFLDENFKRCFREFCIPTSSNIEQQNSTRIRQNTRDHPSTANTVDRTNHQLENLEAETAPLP
Sequence of Opioid receptors; mu & delta (Homo sapiens) (P41143 whole entry, looked up): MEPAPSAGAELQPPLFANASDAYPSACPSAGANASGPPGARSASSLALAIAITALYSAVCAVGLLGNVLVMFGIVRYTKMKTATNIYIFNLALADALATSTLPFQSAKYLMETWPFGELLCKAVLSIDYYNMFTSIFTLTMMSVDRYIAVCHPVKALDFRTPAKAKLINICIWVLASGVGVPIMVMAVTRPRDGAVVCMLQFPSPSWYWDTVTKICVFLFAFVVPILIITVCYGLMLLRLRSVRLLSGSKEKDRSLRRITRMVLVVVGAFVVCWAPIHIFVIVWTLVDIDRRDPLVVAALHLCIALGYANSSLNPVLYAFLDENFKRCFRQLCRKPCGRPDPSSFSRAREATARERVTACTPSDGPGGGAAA
Sequence of Opioid receptors; delta & kappa (Homo sapiens) (P41143 whole entry, looked up): as above
Sequence of Opioid receptors; delta & kappa (Homo sapiens) (P41145 whole entry, looked up): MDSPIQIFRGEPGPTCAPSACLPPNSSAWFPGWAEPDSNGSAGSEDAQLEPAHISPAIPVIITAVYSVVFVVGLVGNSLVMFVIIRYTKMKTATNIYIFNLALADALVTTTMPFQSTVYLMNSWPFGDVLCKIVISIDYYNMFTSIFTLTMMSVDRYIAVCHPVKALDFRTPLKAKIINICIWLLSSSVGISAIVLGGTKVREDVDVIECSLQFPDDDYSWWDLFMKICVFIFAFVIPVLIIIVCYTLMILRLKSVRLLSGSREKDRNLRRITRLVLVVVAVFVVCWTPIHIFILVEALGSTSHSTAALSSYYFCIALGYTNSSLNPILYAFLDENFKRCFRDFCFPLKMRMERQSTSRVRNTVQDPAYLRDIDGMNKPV
T3 sequence (P33535 whole entry): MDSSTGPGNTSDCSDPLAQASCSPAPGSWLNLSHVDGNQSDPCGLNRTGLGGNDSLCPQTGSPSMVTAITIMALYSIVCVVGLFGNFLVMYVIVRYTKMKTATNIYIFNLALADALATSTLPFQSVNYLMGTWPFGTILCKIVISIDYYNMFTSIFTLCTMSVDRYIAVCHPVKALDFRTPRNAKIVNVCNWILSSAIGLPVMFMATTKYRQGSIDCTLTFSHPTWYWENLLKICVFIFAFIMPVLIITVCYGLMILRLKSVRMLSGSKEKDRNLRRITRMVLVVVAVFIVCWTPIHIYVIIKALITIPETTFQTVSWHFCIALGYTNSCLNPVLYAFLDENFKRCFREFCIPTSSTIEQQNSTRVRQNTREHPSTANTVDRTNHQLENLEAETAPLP
T2 sequence (P41144 whole entry): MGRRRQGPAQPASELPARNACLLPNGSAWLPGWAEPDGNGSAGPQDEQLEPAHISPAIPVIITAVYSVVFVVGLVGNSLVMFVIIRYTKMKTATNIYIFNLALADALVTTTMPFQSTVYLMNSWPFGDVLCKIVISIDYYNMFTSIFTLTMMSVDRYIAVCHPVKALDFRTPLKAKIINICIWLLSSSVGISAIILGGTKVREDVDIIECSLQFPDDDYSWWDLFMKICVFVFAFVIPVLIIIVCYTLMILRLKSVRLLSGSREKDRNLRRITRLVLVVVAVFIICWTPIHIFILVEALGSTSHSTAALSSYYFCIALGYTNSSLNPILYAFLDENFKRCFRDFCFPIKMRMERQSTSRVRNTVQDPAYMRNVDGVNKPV
T1 sequence (P33533 whole entry): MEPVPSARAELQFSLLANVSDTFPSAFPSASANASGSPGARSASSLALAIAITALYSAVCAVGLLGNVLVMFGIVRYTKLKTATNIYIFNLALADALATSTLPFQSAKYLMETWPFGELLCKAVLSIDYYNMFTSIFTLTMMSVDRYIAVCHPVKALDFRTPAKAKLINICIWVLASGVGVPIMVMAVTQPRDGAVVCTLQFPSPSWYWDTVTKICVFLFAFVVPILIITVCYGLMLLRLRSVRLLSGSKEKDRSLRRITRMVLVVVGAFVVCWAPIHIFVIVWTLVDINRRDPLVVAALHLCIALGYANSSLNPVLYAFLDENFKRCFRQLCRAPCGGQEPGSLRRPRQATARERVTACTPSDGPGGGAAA
Sequence of Mu-type opioid receptor (Cavia porcellus, UniProt P97266) (P97266 whole entry): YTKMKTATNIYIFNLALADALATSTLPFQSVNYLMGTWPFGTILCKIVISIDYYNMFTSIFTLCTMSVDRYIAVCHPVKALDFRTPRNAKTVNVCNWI

| SMILES | pKi [1] | pKi [2] | pKi (Mu-type opioid receptor [3]) | Selectivity ratio [4] | Selectivity ratio [5] | also measured |
| --- | --- | --- | --- | --- | --- | --- |
| COc1ccc2c(c1O)[C@]13CCN(CC4CC4)[C@H](C2)[C@]1(O)Cc1c([nH]c2ccccc12)C3 | 7.66 | 5.50 | 5.73 | 145 | 85 |  |
| CCN1CC[C@]23Cc4[nH]c5ccccc5c4C[C@H]2[C@H]1Cc1ccc(OC)c(O)c13 | 6.29 | 5.44 | 5.87 | 7 | 3 |  |
| Oc1ccc2c3c1O[C@H]1c4[nH]c5ccccc5c4C[C@@]4(O)[C@@H](C2)N(CC2CC2)CC[C@]314 [NALTRINDOLE] | […] |  |  |  |  | Inhibition (Cavia porcellus [6]): <20%; Inhibition (Mus musculus [7]): <20%; pKi [8]: 8.05; pKi (Mu-type opioid receptor [9]): 8.49 |
| COc1ccc2c(c1O)[C@]13CCN(C)[C@H](C2)[C@@H]1Cc1c([nH]c2ccccc12)C3 | 7.03 | < 5.17 | 5.55 | 72 | 30 |  |
| CCN1CC[C@]23Cc4[nH]c5ccccc5c4C[C@@]2(O)[C@H]1Cc1ccc(OC)c(O)c13 | 6.16 | < 5.28 | 6.10 | 8 |  |  |
| COc1ccc2c(c1O)[C@]13CCN(CC4CC4)[C@H](C2)[C@@H]1Cc1c([nH]c2ccccc12)C3 |  |  |  |  |  | pIC50 (Cavia porcellus [10]): 6.27; pIC50 (Mus musculus [11]): 6.73; pKi [12]: < 5.90; pKi [13]: 5.10; pKi (Mu-type opioid receptor [9]): < 5.90; pKi (Mu-type opioid receptor [14]): 4.88; pKi [15]: 8.15 |
| COc1ccc2c(c1O)[C@]13CCN(C)[C@H](C2)[C@]1(O)Cc1c([nH]c2ccccc12)C3 | 6.66 | < 5.17 | 5.55 | 31 | 13 |  |
| C=CCN1C[C@H](C)N([C@H](c2ccc(C(=O)N(CC)CC)cc2)c2cccc(OC)c2)C[C@H]1C [SNC-80] |  |  |  |  |  | pIC50 (Cavia porcellus [10]): 5.26; pIC50 (Mus musculus [11]): 8.56 |
